The source made the active and inactive calls. The calls are words filed in the database; no cut-off is given here.
Assays:
[1] = target: T1, Gonadotropin-releasing hormone receptor (Rattus norvegicus) (UniProt P30969); assay: Duration of action, measured using castrated male rat assay to inhibit luteinizing hormone release.; fully active at 24 hr but not at 48 hr; type: functional
T1 sequence (whole entry): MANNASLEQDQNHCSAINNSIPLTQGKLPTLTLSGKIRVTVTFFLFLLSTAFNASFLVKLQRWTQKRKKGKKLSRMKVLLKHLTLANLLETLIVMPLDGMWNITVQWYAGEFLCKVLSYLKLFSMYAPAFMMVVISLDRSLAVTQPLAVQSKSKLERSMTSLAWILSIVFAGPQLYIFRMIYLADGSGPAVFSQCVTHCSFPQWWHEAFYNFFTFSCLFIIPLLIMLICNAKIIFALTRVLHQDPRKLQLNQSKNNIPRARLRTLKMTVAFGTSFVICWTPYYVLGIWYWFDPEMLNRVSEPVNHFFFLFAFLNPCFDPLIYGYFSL

Rattus norvegicus [2] = species on record: Rattus norvegicus; assay: Effect in the anti ovulatory assay (AOA) in rats expressed as no. of rats ovulating/No of rats treated at 1.0 mg; 2/8; type: functional
[3] = target: T1, Gonadotropin-releasing hormone receptor (Rattus norvegicus); assay: In vitro potency to inhibit GnRH-mediated LH secretion by cultured pituitary cells relative to [Ac-delta-Pro1,DFpa2,DTrp36]GnRH.; type: functional, cell-based; conditions: Pituitary gland cell
Procedure, shortened: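 Dispersed rat pituitary cells in culture; antagonist inhibition of GnRH-stimulated LH secretion. Potency expressed relative to standard antagonist [Ac-Δ3Pro1,D4FPhe2,DTrp3,6]GnRH taken as 1.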

Rattus norvegicus [4] = species on record: Rattus norvegicus; assay: Effect in the anti ovulatory assay (AOA) in rats expressed as no. of rats ovulating/No of rats treated at 1.0 mg; 1/8; type: functional
Rattus norvegicus [5] = species on record: Rattus norvegicus; assay: Effect in the anti ovulatory assay (AOA) in rats expressed as no. of rats ovulating/No of rats treated at 0.5 mg; 4/4; type: functional
Rattus norvegicus [6] = species on record: Rattus norvegicus; assay: Effect in the anti ovulatory assay (AOA) in rats expressed as no. of rats ovulating/No of rats treated at 0.5 mg; 3/4; type: functional
Rattus norvegicus [7] = species on record: Rattus norvegicus; assay: Effect in the anti ovulatory assay (AOA) in rats expressed as no. of rats ovulating/No of rats treated at 1.0 mg; 5/8; type: functional
Rattus norvegicus [8] = species on record: Rattus norvegicus; assay: Effect in the anti ovulatory assay (AOA) in rats expressed as no. of rats ovulating/No of rats treated at 1.0 mg; 6/6; type: functional
[9] = target: T1, Gonadotropin-releasing hormone receptor (Rattus norvegicus); assay: Effect in the anti ovulatory assay (AOA) in rats expressed as no. of rats ovulating/No of rats treated at 2.5 mg; 0/8; type: functional
Rattus norvegicus [10] = species on record: Rattus norvegicus; assay: Effect in the anti ovulatory assay (AOA) in rats expressed as no. of rats ovulating/No of rats treated at 1.0 mg; 11/15; type: functional
Rattus norvegicus [11] = species on record: Rattus norvegicus; assay: Duration of action measured using castrated male rat assay to inhibit luteinizing hormone release.; In active at 24 hr; type: functional, organism-based
Rattus norvegicus [12] = species on record: Rattus norvegicus; assay: Effect in the anti ovulatory assay (AOA) in rats expressed as no. of rats ovulating/No of rats treated at 2.5 mg; 3/3; type: functional
Rattus norvegicus [13] = species on record: Rattus norvegicus; assay: Duration of action measured using castrated male rat assay to inhibit luteinizing hormone release.; fully active at 48 hr but not at 72 hr; type: functional
Rattus norvegicus [14] = species on record: Rattus norvegicus; assay: Effect in the anti ovulatory assay (AOA) in rats expressed as no. of rats ovulating/No of rats treated at 1.0 mg; 4/6; type: functional
Rattus norvegicus [15] = species on record: Rattus norvegicus; assay: Effect in the anti ovulatory assay (AOA) in rats expressed as no. of rats ovulating/No of rats treated at 2.5 mg; 2/8; type: functional

CC(=O)N[C@H](Cc1ccc2ccccc2c1)C(=O)N[C@H](Cc1ccc(Cl)cc1)C(=O)N[C@H](Cc1cccnc1)C(=O)N[C@@H](CO)C(=O)N[C@@H](Cc1ccc(NC(=O)[C@H](C)Nc2n[nH]c(N)n2)cc1)C(=O)N[C@H](Cc1ccc(NC(=O)[C@@H](C)Nc2n[nH]c(N)n2)cc1)C(=O)N[C@@H](CC(C)C)C(=O)N[C@@H](CCCCNC(C)C)C(=O)N1CCC[C@H]1C(=O)N[C@H](C)N
Duration of action [1]: 24 h
No. of rats ovulated (Rattus norvegicus [2]): 2
Relative potency [3]: 0.36

CC(=O)N[C@H](Cc1ccc2ccccc2c1)C(=O)N[C@H](Cc1ccc(Cl)cc1)C(=O)N[C@H](Cc1cccnc1)C(=O)N[C@@H](CO)C(=O)N[C@@H](Cc1ccc(NC(=O)[C@@H](C)Nc2n[nH]c(N)n2)cc1)C(=O)N[C@H](Cc1ccc(NC(=O)[C@H](C)Nc2n[nH]c(N)n2)cc1)C(=O)N[C@@H](CC(C)C)C(=O)N[C@@H](CCCCNC(C)C)C(=O)N1CCC[C@H]1C(=O)N[C@H](C)N
No. of rats ovulated (Rattus norvegicus [4]): 1
Relative potency [3]: 0.4
No. of rats ovulated (Rattus norvegicus [5]): 4

CC(=O)NCC(=O)Nc1ccc(C[C@H](NC(=O)[C@H](CO)NC(=O)[C@@H](Cc2cccnc2)NC(=O)[C@@H](Cc2ccc(Cl)cc2)NC(=O)[C@@H](Cc2ccc3ccccc3c2)NC(C)=O)C(=O)N[C@H](Cc2ccc(NC(=O)CNC(C)=O)cc2)C(=O)N[C@@H](CC(C)C)C(=O)N[C@@H](CCCCNC(C)C)C(=O)N2CCC[C@H]2C(=O)N[C@H](C)N)cc1
Duration of action [1]: 24 h
No. of rats ovulated (Rattus norvegicus [6]): 3
Relative potency [3]: 0.85
No. of rats ovulated (Rattus norvegicus [7]): 5

CCCC(=O)Nc1ccc(C[C@H](NC(=O)[C@H](CO)NC(=O)[C@@H](Cc2cccnc2)NC(=O)[C@@H](Cc2ccc(Cl)cc2)NC(=O)[C@@H](Cc2ccc3ccccc3c2)NC(C)=O)C(=O)N[C@H](Cc2ccc(NC(=O)CCC)cc2)C(=O)N[C@@H](CC(C)C)C(=O)N[C@@H](CCCCNC(C)C)C(=O)N2CCC[C@H]2C(=O)N[C@H](C)N)cc1
No. of rats ovulated (Rattus norvegicus [8]): 6
No. of rats ovulated [9]: 0

CC(=O)N[C@H](Cc1ccc2ccccc2c1)C(=O)N[C@H](Cc1ccc(Cl)cc1)C(=O)N[C@H](Cc1cccnc1)C(=O)N[C@@H](CO)C(=O)N[C@@H](Cc1ccc(NC(=O)c2n[nH]c(N)n2)cc1)C(=O)N[C@H](Cc1ccc(NC(=O)c2n[nH]c(N)n2)cc1)C(=O)N[C@@H](CC(C)C)C(=O)N[C@@H](CCCCNC(C)C)C(=O)N1CCC[C@H]1C(=O)N[C@H](C)N
No. of rats ovulated (Rattus norvegicus [10]): 11
Relative potency [3]: 0.65
No. of rats ovulated (Rattus norvegicus [5]): 4

CC(=O)NCCCC[C@H](NC(=O)[C@H](CO)NC(=O)[C@@H](Cc1cccnc1)NC(=O)[C@@H](Cc1ccc(Cl)cc1)NC(=O)[C@@H](Cc1ccc2ccccc2c1)NC(C)=O)C(=O)N[C@H](CCCCNC(C)=O)C(=O)N[C@@H](CC(C)C)C(=O)N[C@@H](CCCCNC(C)C)C(=O)N1CCC[C@H]1C(=O)N[C@H](C)N
Duration of action (Rattus norvegicus [11]): inactive
Relative potency [3]: 0.36
No. of rats ovulated (Rattus norvegicus [12]): 3

CC(=O)N[C@H](Cc1ccc2ccccc2c1)C(=O)N[C@H](Cc1ccc(Cl)cc1)C(=O)N[C@H](Cc1cccnc1)C(=O)N[C@@H](CO)C(=O)N[C@@H](Cc1ccc(NC(=O)CNc2n[nH]c(N)n2)cc1)C(=O)N[C@H](Cc1ccc(NC(=O)CNc2n[nH]c(N)n2)cc1)C(=O)N[C@@H](CC(C)C)C(=O)N[C@@H](CCCCNC(C)C)C(=O)N1CCC[C@H]1C(=O)N[C@H](C)N
Duration of action (Rattus norvegicus [13]): 48 h
No. of rats ovulated (Rattus norvegicus [6]): 3
Relative potency [3]: 1.1
No. of rats ovulated (Rattus norvegicus [7]): 5

CC(=O)N[C@@H](CC(N)=O)C(=O)Nc1ccc(C[C@H](NC(=O)[C@H](CO)NC(=O)[C@@H](Cc2cccnc2)NC(=O)[C@@H](Cc2ccc(Cl)cc2)NC(=O)[C@@H](Cc2ccc3ccccc3c2)NC(C)=O)C(=O)N[C@H](Cc2ccc(NC(=O)[C@@H](CC(N)=O)NC(C)=O)cc2)C(=O)N[C@@H](CC(C)C)C(=O)N[C@@H](CCCCNC(C)C)C(=O)N2CCC[C@H]2C(=O)N[C@H](C)N)cc1
No. of rats ovulated (Rattus norvegicus [14]): 4
No. of rats ovulated (Rattus norvegicus [15]): 2

Reference: ChEMBL document CHEMBL1128434, “Gonadotropin-releasing hormone antagonists: novel members of the azaline B family” (1995)
